One block for each compound: values may come before it.
Legend:
BMPR2 kinase domain [1] = target: T1, BMPR2 kinase domain (Homo sapiens, UniProt Q13873); test: BMPR2 Kinase-Glo kinase inhibition assay; type: biochemical; details: for fold loss of BMPR2 potency: compared to parent CDD-1115 (CDD-1280: relative to CDD-1281)
T1 sequence (Q13873 188-517): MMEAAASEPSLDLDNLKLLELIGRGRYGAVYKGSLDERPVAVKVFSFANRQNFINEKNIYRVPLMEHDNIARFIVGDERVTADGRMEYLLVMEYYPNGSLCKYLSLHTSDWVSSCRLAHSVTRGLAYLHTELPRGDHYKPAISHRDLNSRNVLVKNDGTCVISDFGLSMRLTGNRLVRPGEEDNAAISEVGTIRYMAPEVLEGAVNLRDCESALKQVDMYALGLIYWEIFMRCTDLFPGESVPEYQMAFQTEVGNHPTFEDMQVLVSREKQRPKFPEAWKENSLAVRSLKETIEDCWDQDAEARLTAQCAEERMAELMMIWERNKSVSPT
Method in brief: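 Recombinant human BMPR2 kinase domain (aa188-517, C-terminal His-tag) expressed in E. coli and purified by affinity, anion-exchange and size-exclusion chromatography. Substrate-free ATPase end-point assay: 10 μM ATP, 0.02% Tween-20, kinase buffer, 30 min at 30 °C. Enzyme level optimized for linear initial velocity. Leftover ATP read by luciferase luminescence, with no-kinase controls. Kiapp from modified Morrison equation fit to normalized fractional activity, no inhibition mode assumed.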

[2] = test system: pSMAD1/5 in human umbilical vein endothelial cells (HUVECs); test: pSMAD1/5 Western blot, BMP9-stimulated HUVECs; type: cell-based; details: 25 μM, 30 min pretreatment, 0.5 ng/mL BMP9 15 min
Method in brief: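 HUVECs, about 3 × 10^5 per well, starved overnight in Kaighn's F-12 with 0.5% FBS and 30 μg/mL endothelial cell growth supplement. Pretreated with inhibitors for 30 min, then given 0.5 ng/mL BMP9 for 15 min. Lysed with protease and phosphatase inhibitors. SDS-PAGE immunoblot for pSMAD1/5, SMAD1, SMAD5 and GAPDH, with densitometry. n = 3 biological replicates; one-way ANOVA with Tukey post hoc test.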

BMPR2 kinase domain [3] = target: T1, BMPR2 kinase domain; test: Thermal shift assay; type: binding; details: 50 μM compound; BMPR2 alone Tm 52.1 °C
Method in brief: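 Purified BMPR2 kinase domain (1 μg) in 50 mM Tris–HCl pH 7.5, 150 mM NaCl with 50 μM test compound and 5× SYPRO Orange. Heated 20 to 95 °C, fluorescence read every 10 s. Tm taken from the unfolding curve; three technical replicates averaged.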

WNK2 = WNK2 (Homo sapiens, UniProt Q9Y3S1); test: ThermoFisher Kd Elect screening; type: binding
WNK1 = WNK1 (Homo sapiens, UniProt Q9H4A3); test: ThermoFisher Kd Elect screening; type: binding
WNK1, sequence (Q9H4A3 whole entry): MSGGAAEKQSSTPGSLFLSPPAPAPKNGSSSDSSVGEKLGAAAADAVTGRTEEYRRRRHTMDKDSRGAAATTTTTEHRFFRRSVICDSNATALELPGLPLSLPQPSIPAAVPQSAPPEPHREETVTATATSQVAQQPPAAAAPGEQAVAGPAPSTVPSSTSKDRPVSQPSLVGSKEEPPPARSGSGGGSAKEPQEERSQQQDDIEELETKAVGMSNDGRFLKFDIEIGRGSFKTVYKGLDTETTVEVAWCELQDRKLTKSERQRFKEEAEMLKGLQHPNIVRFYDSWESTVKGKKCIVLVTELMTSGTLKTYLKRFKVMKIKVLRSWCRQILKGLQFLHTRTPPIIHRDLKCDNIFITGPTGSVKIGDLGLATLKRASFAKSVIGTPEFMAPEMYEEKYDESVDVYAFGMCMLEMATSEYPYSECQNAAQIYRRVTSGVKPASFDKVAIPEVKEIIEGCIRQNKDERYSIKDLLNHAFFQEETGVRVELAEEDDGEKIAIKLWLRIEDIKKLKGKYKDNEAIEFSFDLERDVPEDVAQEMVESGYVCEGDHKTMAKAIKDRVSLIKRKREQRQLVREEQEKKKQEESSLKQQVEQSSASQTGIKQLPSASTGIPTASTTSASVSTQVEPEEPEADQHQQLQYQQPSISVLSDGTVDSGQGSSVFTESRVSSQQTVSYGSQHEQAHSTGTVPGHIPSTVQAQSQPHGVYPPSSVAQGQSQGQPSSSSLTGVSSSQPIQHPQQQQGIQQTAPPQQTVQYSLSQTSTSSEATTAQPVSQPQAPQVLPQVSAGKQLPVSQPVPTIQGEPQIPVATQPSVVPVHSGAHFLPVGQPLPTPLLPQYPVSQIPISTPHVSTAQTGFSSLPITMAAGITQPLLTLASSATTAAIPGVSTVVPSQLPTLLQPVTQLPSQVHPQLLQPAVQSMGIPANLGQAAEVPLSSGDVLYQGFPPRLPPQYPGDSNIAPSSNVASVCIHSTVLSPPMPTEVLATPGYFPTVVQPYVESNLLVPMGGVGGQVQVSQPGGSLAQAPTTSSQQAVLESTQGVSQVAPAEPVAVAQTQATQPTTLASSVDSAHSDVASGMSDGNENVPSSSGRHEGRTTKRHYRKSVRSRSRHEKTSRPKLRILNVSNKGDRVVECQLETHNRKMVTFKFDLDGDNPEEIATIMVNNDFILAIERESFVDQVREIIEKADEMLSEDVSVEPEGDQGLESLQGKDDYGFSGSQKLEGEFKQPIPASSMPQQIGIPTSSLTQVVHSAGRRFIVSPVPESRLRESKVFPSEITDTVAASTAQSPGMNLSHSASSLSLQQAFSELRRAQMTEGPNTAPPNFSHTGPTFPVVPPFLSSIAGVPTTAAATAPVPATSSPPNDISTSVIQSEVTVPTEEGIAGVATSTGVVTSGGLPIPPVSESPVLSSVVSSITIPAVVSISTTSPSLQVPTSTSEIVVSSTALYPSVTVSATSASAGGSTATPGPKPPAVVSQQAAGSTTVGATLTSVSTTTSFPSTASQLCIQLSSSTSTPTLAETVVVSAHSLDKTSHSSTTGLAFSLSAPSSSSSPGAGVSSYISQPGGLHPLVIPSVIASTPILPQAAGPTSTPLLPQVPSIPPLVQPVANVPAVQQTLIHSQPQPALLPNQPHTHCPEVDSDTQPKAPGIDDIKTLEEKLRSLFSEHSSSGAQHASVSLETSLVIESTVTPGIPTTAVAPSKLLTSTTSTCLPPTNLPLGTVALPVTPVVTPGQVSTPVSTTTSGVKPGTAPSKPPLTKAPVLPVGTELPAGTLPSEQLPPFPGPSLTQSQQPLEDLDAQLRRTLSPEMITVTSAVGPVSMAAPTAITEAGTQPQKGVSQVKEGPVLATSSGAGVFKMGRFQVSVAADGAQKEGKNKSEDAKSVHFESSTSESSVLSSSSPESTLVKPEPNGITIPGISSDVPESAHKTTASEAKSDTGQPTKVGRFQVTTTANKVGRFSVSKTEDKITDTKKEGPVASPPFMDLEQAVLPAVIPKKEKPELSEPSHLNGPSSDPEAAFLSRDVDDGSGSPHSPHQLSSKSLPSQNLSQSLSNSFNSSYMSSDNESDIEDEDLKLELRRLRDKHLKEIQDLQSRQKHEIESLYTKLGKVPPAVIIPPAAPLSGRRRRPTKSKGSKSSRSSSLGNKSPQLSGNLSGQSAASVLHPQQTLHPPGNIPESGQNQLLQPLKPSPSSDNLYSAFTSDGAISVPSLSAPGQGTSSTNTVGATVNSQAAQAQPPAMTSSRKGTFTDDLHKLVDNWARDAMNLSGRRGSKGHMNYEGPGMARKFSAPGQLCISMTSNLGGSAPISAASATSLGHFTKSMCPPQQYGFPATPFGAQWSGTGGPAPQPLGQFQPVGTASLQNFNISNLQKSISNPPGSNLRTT

WNK2, sequence (Q9Y3S1 whole entry): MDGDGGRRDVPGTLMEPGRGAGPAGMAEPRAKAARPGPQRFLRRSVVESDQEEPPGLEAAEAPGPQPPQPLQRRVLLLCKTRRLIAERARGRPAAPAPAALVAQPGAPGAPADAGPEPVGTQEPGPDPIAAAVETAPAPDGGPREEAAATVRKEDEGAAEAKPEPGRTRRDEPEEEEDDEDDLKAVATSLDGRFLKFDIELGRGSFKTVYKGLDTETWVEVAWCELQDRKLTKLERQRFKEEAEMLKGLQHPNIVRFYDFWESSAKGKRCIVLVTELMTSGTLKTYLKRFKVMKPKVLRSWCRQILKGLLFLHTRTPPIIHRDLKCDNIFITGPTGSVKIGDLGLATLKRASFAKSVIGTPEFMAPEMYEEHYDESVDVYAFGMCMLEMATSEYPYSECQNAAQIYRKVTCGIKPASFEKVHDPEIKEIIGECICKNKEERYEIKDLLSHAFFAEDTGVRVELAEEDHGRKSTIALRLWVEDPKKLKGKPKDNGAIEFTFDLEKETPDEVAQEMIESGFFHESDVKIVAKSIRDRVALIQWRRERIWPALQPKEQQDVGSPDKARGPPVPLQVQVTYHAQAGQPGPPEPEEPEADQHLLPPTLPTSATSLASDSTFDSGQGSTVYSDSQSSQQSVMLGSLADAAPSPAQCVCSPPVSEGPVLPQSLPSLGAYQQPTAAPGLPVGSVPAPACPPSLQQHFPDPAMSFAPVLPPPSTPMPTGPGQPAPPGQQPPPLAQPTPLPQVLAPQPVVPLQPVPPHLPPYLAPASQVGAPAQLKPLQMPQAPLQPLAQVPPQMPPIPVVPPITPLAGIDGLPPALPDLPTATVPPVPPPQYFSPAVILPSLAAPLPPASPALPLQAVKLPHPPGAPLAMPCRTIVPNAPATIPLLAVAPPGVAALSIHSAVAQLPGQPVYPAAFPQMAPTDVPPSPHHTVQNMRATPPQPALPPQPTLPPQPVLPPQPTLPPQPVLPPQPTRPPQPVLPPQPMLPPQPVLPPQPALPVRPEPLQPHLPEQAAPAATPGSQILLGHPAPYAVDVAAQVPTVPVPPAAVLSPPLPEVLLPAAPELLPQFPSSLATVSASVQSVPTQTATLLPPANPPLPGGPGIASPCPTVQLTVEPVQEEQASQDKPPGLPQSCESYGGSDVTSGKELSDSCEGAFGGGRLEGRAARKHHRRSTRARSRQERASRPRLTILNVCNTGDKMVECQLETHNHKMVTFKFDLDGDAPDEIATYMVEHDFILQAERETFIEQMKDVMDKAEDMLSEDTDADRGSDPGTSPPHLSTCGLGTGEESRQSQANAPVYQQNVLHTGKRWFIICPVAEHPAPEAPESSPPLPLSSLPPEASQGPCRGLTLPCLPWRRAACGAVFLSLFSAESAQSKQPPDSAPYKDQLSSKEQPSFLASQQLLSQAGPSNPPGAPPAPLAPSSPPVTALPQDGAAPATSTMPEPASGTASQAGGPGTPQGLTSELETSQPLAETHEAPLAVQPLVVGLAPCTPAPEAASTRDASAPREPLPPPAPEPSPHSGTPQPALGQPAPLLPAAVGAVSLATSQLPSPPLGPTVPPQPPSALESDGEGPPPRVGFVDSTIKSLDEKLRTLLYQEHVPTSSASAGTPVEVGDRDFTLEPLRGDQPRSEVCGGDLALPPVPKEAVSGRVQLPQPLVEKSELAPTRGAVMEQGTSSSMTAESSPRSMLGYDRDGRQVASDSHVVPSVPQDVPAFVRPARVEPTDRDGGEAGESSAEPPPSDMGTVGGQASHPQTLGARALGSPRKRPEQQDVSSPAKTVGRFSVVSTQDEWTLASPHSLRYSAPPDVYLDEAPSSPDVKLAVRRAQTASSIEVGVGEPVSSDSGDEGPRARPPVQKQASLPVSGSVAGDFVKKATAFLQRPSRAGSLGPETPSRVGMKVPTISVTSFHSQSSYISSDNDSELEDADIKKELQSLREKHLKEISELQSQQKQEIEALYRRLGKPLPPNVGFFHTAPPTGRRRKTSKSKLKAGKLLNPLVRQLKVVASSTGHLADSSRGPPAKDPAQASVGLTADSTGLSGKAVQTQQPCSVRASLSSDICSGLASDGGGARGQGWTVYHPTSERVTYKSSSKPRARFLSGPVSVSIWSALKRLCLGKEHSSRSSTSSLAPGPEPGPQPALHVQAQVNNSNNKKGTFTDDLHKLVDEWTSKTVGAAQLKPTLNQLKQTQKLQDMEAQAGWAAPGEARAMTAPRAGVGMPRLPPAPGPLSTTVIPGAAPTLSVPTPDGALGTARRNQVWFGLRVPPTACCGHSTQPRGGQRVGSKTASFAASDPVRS

Compound: CCOc1cnc(Nc2cccc(S(N)(=O)=O)c2)nc1N1CCN(c2ccccc2)C(=O)C1 [CDD-1703, 3-((5-Ethoxy-4-(3-oxo-4-phenylpiperazin-1-yl)pyrimidin-2-yl)amino)benzenesulfonamide]
fold improved BMPR2 potency (BMPR2 kinase domain [1]; compared to parent CDD-1431): 4 fold

Compound: COc1cnc(Nc2cccc(S(N)(=O)=O)c2)nc1N1CCN(c2ccccc2)CC1 [CDD-1496, 3-((5-Methoxy-4-(4-phenylpiperazin-1-yl)pyrimidin-2-yl)amino)benzenesulfonamide]
fold drop in BMPR2 potency (BMPR2 kinase domain [1]; compared to parent CDD-1431): 2 fold | phosphorylation of SMAD1/5 (pSMAD1/5) [2]: significantly decreased

Compound: Cn1c(-c2ccc3cnccc3c2)nc2ccc(C(=O)NCc3cccc(C(N)=O)c3)cc21 [CDD-1280, N-(3-Carbamoylbenzyl)-2-(isoquinolin-6-yl)-1-methyl-1H-benzo[d]imidazole-6-carboxamide]
fold loss of BMPR2 potency (BMPR2 kinase domain [1]): 2.7 fold

Compound: COc1cnc(Nc2cccc(S(N)(=O)=O)c2)nc1N1CCNCC1 [CDD-1497, 3-((5-Methoxy-4-(piperazin-1-yl)pyrimidin-2-yl)amino)benzenesulfonamide]
fold drop in BMPR2 potency (BMPR2 kinase domain [1]; compared to parent CDD-1431): 12 fold

Compound: CNC(=O)CCc1ccc(C(=O)NCc2cccc(N3CCN(c4nc(Nc5cccc(S(N)(=O)=O)c5)ncc4OC)CC3)c2)cc1 [CDD-1431, N-(3-(4-(5-Methoxy-2-((3-sulfamoylphenyl)amino)pyrimidin-4-yl)piperazin-1-yl)benzyl)-4-(3-(methylamino)-3-oxopropyl)benzamide]
melting temperature (Tm) (BMPR2 kinase domain [3]): 66.0 °C

Compound: COc1cnc(Nc2cccc(S(N)(=O)=O)c2)nc1N1CCN(c2ccccc2)C(=O)C1 [CDD-1653, 3-((5-Methoxy-4-(3-oxo-4-phenylpiperazin-1-yl)pyrimidin-2-yl)amino)benzenesulfonamide]
Kd (WNK2): > 3 µM | Kd (WNK1): > 3 µM | phosphorylation of SMAD1/5 (pSMAD1/5) [2]: significantly decreased

Now from value to compound:

fold loss of BMPR2 potency (BMPR2 kinase domain [1]): 6.2 fold
Compound: CNC(=O)[C@@H]1CC[C@@H](n2c(-c3ccc4cnccc4c3)nc3ccc(C(=O)NCc4ccccc4)cc32)C1 [CDD-1283, N-Benzyl-2-(isoquinolin-6-yl)-1-((1R,3R)-3-(methylcarbamoyl)cyclopentyl)-1H-benzo[d]imidazole-6-carboxamide]

fold loss of BMPR2 potency (BMPR2 kinase domain [1]): 160 fold
Compound: CNC(=O)[C@@H]1CC[C@@H](n2c(-c3cc(Cl)cc(Cl)c3)nc3ccc(C(=O)NCc4cccc(C(N)=O)c4)cc32)C1 [CDD-1285, N-(3-Carbamoylbenzyl)-2-(3,5-dichlorophenyl)-1-((1R,3R)-3-(methylcarba-moyl)cyclopentyl)-1H-benzo[d]imidazole-6-carboxamide]

fold loss of BMPR2 potency (BMPR2 kinase domain [1]): complete loss of potency
Compound: CNC(=O)c1ccc2nc(-c3ccc4cnccc4c3)n([C@@H]3CC[C@@H](C(=O)NC)C3)c2c1 [CDD-1282, 2-(Isoquinolin-6-yl)-N-methyl-1-((1R,3R)-3-(methylcarbamoyl)cyclopentyl)-1H-benzo[d]imidazole-6-carboxamide]

fold loss of BMPR2 potency (BMPR2 kinase domain [1]): 160 fold
Compound: CNC(=O)[C@@H]1CC[C@@H](n2c(-c3cccc(Cl)c3)nc3ccc(C(=O)NCc4cccc(C(N)=O)c4)cc32)C1 [CDD-1284, N-(3-Carbamoylbenzyl)-2-(3-chlorophenyl)-1-((1R,3R)-3-(methylcarbamoyl)cyclopentyl)-1H-benzo[d]imidazole-6-carboxamide]
